# According to PubChem BioAssay AID540324 (Johns Hopkins Ion Channel Center, 2011):
# Active and inactive are the calls of the source.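 How the source made its calls: active means maximum inhibition above 30% at any tested concentration, with a dose response curve fitted; inactive means no inhibition at any dose or no dose response curve.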
# Experiment: thallium flux inhibition in parental HEK293 cells, SAR follow-up, counter-screen for KCNK9 inhibitor project, cell-based, FluxOR thallium flux, concentration-response, set 2 (AID 540324)
# Details: FluxOR fluorescence ratio; series mostly up to 30 µM
# Outline: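 System – parental HEK293 cells lacking KCNK9 expression · Reagent – K+/Tl+ sulfate stimulus, 5x stock · Dosing – Ten-concentration dilution series per compound · Times – dye loading 90 min at room temperature in dark, compound exposure 20 min · Detection – fluorescence of thallium-sensitive FluxOR dye · Repeats – at least two replicates per compound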
row,SMILES,outcome
1,CCOc1ccccc1C(=O)Nc1cccc(NC(=O)c2cccc(C)c2)c1,inactive
2,Cc1cccc(-c2n[nH]c(=S)n2C(C)C2CC3CCC2C3)c1 (stereo unspecified),inactive
3,CC(C1CC2CCC1C2)n1c(-c2ccccc2Cl)n[nH]c1=S (stereo unspecified),inactive
4,COc1ccccc1NC(=O)c1cccc(NC(=O)CC2CCCC2)c1,inactive
5,O=C(Nc1cccc(NC(=O)c2cccc(Cl)c2)c1)c1ccccc1,inactive
6,CCOc1ccccc1NC(=O)c1cccc(NC(=O)c2ccccc2)c1,inactive
7,COc1ccc(C(=O)Nc2cccc(NC(=O)c3cccc(C)c3)c2)cc1,inactive
8,CCOc1ccccc1NC(=O)c1cccc(NC(=O)c2cccc(OC)c2)c1,inactive
9,O=C(Nc1cccc(NC(=O)c2ccc(Cl)cc2)c1)c1ccccc1,inactive
10,CC(C1CC2CCC1C2)n1c(-c2ccco2)n[nH]c1=S (stereo unspecified),inactive
11,Cc1cccc(C(=O)Nc2cccc(NC(=O)c3ccccc3C(C)C)c2)c1,inactive
12,COc1cccc(-c2n[nH]c(=S)n2C(C)C2CC3CCC2C3)c1 (stereo unspecified),inactive
13,COc1ccccc1NC(=O)c1cccc(NC(=O)c2ccccc2OC)c1,inactive
14,CCOc1ccccc1C(=O)Nc1cccc(NC(=O)c2ccccc2OC)c1,inactive
15,CCOc1ccccc1NC(=O)c1cccc(NC(=O)CC2CCCCC2)c1,inactive
16,COc1ccccc1C(=O)Nc1cccc(NC(=O)c2ccccc2C(C)C)c1,inactive
17,O=C(Nc1cccc(NC(=O)c2ccccc2Cl)c1)c1ccccc1,inactive
18,Cc1cccc(C(=O)Nc2cccc(NC(=O)c3ccccc3C(F)(F)F)c2)c1,inactive

row,SMILES,outcome
1,COc1ccc(-c2n[nH]c(=S)n2C(C)C2CC3CCC2C3)cc1 (stereo unspecified),inactive
2,COc1ccccc1C(=O)Nc1cccc(NC(=O)c2ccccc2OC)c1,inactive
3,CCOc1ccccc1NC(=O)c1cccc(NC(=O)c2ccc(Cl)cc2)c1,inactive
4,O=C(Nc1cccc(NC(=O)c2cccc(F)c2)c1)c1ccccc1,inactive
5,CC(C1CC2CCC1C2)n1c(-c2ccccc2)n[nH]c1=S (stereo unspecified),inactive
6,Cc1cccc(C(=O)Nc2cccc(NC(=O)c3ccncc3)c2)c1,inactive
7,CC(c1ccco1)n1c(-c2ccoc2)n[nH]c1=S (stereo unspecified),inactive
8,CC(c1ccccc1)n1c(-c2ccco2)n[nH]c1=S (stereo unspecified),inactive
9,CCOc1ccccc1NC(=O)c1cccc(NC(=O)C(C)(C)C)c1,inactive
10,O=C(Nc1ccccc1Cl)c1cccc(NC(=O)C2CCCC2)c1,inactive
11,Cc1cccc(C(=O)Nc2cccc(NC(=O)c3ccc(N(C)C)cc3)c2)c1,inactive
12,Cc1cccc(C(=O)Nc2cccc(NC(=O)c3ccccc3OC(F)(F)F)c2)c1,inactive
13,CC(C1CC2CCC1C2)n1c(-c2cccc(Cl)c2)n[nH]c1=S (stereo unspecified),inactive
14,CCOc1ccccc1NC(=O)c1cccc(NC(=O)c2ccccc2OC(F)(F)F)c1,inactive
15,CCOc1ccccc1NC(=O)c1cccc(C(=O)NC2CCCC2)c1,inactive
16,CCOc1ccccc1NC(=O)c1cccc(NC(=O)c2cccc(C(F)(F)F)c2)c1,inactive
17,COc1ccccc1NC(=O)c1cccc(NC(=O)c2ccccc2)c1,inactive
18,Cc1cccc(C(=O)Nc2cccc(NC(=O)c3ccc(C(C)(C)C)cc3)c2)c1,inactive
